# Data as given in publication PMC6176371 (Oncology Letters, 2018).
# pIC50: −log10 of the molar value. Entries after “also recorded” stand apart in the source; their conditions may differ. Where two headings read alike, the source gives them in different places.
# Columns and labels:
# KB cells = test: cells; format: cell-based; details: Homo sapiens, read-out: IC50 ± SD
# KB/VCR cells = test: cells; format: cell-based; details: Homo sapiens, read-out: IC50 ± SD
# heart tissues = test: TUNEL assay of heart tissues; format: in vivo; details: male and female Balb/c mice
# Outline: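 Heart tissue came from the 3-week mouse study: vehicle; test compound 100 mg/kg gavage twice weekly; ADM 20 mg/kg i.p. on day 6; combination. Paraffin sections (4 µm) were stained with an in situ TUNEL kit, and positive cells were counted in three random fields per slide by light microscopy. Percent apoptotic cells was compared by one-way ANOVA with Dunnett's test.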
# CYP3A4 = CYP3A4 (Homo sapiens, UniProt P08684); test: CYP inhibition in pooled human liver microsomes, CYP3A4; format: biochemical
# CYP1A2 = molecular target: T1, CYP1A2 (Homo sapiens, UniProt P05177); test: CYP inhibition in pooled human liver microsomes, CYP1A2; format: biochemical
# T1 sequence (P05177 1-516): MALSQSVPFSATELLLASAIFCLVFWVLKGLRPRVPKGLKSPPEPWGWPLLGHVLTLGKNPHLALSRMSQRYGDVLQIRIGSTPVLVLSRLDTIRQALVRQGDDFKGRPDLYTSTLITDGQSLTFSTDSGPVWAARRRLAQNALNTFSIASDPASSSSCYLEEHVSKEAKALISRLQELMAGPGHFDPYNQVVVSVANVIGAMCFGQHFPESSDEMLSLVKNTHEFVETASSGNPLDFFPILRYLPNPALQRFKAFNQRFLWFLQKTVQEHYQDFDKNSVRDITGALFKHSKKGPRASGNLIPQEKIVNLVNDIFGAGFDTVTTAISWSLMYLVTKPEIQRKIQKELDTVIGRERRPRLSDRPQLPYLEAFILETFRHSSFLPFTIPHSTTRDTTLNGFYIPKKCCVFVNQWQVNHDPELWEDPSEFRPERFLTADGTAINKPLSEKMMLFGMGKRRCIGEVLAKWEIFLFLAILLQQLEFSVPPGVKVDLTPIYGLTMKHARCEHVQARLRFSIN
# CYP2B6 = molecular target: T2, CYP2B6 (Homo sapiens, UniProt P20813); test: CYP inhibition in pooled human liver microsomes, CYP2B6; format: biochemical; details: CYP2B6, Bupropion hydroxylation
# T2 sequence (P20813 1-491): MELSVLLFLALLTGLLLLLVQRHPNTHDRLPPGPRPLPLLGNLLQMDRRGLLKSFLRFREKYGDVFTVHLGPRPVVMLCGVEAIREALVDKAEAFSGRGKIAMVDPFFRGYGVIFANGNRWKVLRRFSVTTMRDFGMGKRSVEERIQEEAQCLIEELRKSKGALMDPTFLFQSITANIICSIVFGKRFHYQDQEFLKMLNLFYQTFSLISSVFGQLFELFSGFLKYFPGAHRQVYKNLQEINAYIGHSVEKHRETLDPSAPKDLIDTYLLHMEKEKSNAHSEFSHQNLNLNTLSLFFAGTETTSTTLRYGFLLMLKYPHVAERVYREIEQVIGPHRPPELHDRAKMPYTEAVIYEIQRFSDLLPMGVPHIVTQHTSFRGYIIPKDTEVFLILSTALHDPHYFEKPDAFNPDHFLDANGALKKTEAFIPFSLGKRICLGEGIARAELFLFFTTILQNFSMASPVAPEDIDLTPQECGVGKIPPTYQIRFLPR
# CYP2C8 = molecular target: T3, CYP2C8 (Homo sapiens, UniProt P10632); test: CYP inhibition in pooled human liver microsomes, CYP2C8; format: biochemical; details: CYP2C8, Amodiaquine N-deethylation
# T3 sequence (P10632 1-490): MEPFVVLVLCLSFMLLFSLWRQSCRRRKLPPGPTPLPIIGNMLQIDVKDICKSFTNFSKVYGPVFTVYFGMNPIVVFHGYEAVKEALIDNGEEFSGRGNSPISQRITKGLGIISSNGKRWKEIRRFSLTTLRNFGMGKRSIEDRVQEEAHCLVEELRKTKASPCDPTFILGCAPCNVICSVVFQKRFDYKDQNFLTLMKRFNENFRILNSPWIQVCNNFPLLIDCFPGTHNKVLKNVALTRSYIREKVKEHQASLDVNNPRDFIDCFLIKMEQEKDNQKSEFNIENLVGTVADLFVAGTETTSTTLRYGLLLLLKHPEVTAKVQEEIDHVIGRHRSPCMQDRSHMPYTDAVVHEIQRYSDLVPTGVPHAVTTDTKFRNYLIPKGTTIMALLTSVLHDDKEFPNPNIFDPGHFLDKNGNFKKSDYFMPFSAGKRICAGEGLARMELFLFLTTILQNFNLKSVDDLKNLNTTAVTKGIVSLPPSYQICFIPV
# CYP2C9 = CYP2C9 (Homo sapiens, UniProt P11712); test: CYP inhibition in pooled human liver microsomes, CYP2C9; format: biochemical
# CYP2D6 = CYP2D6 (Homo sapiens, UniProt P10635); test: CYP inhibition in pooled human liver microsomes, CYP2D6; format: biochemical; details: CYP2D6, Dextromethorphandextrorphan
# [1] = Pharmacokinetic study, oral and i.v. administration; format: in vivo, SD rats
# Outline: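 Adult male SD rats got a single 10 mg/kg dose by tail-vein injection or oral gavage. Blood was drawn from three rats predose and at 0.083–24 h; plasma was frozen at −80°C. Plasma was deproteinized with methanol containing 250 nM internal standard for LC/MS/MS. PK parameters came from a noncompartmental i.v.-bolus model.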
# Balb/c mice = test: Maximum tolerant dosage, single high-dose PPD12; format: in vivo; details: 1 g/kg PPD12
# Outline: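 Single oral gavage of test compound at 1 g/kg to Balb/c mice to assess tolerability of a single high dose.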
# CYP2C19 = CYP2C19 (Homo sapiens, UniProt P33261); details: CYP2C19, S-mephenytoin4′-hydroxylation, human liver microsomes
# CYP2C19, sequence (P33261 whole entry): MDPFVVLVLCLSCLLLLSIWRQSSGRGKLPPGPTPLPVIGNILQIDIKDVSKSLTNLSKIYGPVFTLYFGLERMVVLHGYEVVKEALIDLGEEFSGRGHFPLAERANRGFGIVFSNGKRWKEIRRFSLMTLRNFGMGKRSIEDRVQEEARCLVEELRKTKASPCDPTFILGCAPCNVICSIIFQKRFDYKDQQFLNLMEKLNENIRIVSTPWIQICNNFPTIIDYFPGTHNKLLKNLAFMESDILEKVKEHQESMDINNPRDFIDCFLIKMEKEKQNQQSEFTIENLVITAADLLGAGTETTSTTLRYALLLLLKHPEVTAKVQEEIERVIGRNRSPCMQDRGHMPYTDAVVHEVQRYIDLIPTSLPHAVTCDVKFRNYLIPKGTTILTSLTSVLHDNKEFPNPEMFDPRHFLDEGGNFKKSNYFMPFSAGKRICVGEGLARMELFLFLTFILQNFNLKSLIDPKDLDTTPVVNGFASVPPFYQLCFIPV
# CYP2C9, sequence (P11712 whole entry): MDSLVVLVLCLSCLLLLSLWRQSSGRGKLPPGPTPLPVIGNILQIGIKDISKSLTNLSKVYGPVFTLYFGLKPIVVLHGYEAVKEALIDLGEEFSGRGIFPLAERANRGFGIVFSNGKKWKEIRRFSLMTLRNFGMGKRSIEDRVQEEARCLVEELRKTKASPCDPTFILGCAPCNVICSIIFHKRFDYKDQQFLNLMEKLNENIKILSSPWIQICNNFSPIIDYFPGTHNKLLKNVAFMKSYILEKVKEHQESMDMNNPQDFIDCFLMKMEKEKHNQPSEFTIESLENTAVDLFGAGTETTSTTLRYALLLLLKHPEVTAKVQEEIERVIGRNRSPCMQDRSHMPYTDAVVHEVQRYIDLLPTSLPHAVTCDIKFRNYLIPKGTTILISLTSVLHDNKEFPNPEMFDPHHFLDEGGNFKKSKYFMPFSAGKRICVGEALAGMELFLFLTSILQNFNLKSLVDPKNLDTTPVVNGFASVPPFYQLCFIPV
# CYP3A4, sequence (P08684 whole entry): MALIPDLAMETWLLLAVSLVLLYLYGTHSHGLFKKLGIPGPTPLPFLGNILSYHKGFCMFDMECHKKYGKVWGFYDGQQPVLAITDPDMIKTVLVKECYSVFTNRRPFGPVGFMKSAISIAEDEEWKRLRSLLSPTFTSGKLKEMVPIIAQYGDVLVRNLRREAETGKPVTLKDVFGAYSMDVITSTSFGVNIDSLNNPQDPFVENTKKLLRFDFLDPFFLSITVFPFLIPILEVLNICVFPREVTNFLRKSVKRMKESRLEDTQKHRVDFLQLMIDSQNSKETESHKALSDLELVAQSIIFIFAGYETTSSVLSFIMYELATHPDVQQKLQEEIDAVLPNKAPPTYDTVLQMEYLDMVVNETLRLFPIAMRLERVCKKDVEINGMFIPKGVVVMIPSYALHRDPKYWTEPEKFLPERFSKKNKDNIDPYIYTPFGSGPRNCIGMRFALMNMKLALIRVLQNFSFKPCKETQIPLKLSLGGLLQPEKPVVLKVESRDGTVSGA
# CYP2D6, sequence (P10635 whole entry): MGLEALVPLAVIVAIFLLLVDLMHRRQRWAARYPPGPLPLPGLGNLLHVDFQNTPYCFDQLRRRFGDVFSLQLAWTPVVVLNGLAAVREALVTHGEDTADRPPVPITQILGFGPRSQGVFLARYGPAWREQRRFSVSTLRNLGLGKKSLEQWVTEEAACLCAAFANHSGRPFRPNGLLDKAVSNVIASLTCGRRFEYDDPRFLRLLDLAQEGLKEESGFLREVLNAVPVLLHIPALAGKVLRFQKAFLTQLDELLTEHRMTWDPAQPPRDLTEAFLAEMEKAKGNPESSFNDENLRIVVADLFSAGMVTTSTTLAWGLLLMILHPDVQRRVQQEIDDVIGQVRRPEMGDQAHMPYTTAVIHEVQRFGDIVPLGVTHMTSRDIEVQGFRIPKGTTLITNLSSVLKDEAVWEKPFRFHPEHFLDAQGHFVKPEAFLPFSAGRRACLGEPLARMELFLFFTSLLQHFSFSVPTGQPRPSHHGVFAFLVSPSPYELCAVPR
smiles,measurement,setting,value
"COc1cccc2c1C(=O)c1c(O)c3c(c(O)c1C2=O)C[C@@](O)(C(=O)CO)C[C@@H]3O[C@H]1C[C@H](N)[C@H](O)[C@H](C)O1 [ADM, Adriamycin]",pIC50,KB cells; 24 h,5.62
same,pIC50,KB cells; 48 h,6.41
same,pIC50,KB cells; 72 h,7.15
same,pIC50,KB cells; 96 h,7.45
same,pIC50,KB/VCR cells; 24 h,3.82
same,pIC50,KB/VCR cells; 48 h,5.32
same,pIC50,KB/VCR cells; 72 h,5.82
same,pIC50,KB/VCR cells; 96 h,5.92
same,apoptotic cells in heart tissues (TUNEL) compared to the control group,heart tissues,significant increase in apoptosis
CC1(C)[C@@H](O)CC[C@]2(C)[C@H]3C[C@@H](O)[C@@H]4[C@@H]([C@@](C)(O)CCCNCc5ccccc5)CC[C@@]4(C)[C@]3(C)CC[C@@H]12 [PPD12],pIC50,"CYP3A4; CYP3A4, Midazolam 1′-hydroxylation",5.99
same,pIC50,"CYP3A4; CYP3A4, Testosterone 6-β-hydroxylation",5.07
same,pIC50,"CYP1A2; CYP1A2, Phenacetin 0-deethylation",< 4.48
same,inhibition of CYP1A2-mediated phenacetin 0-deethylation,CYP1A2; at 33 µM,negligible inhibition
same,pIC50,CYP2B6,5.66
same,pIC50,CYP2C8,5.02
same,pIC50,"CYP2C9; CYP2C9, Diclofenac4′-hydroxylation",< 4.48
same,inhibition of CYP2C9-mediated diclofenac4′-hydroxylation,CYP2C9; at 33 µM,negligible inhibition
same,pIC50,CYP2D6,4.93
same,oral absolute bioavailability,"[1]; male SD rats, 10 mg/kg oral vs i.v.",114.41±22.24%
same,bioavailability by oral administration,[1]; mouse model (so in the source),~100%
same,lethal effects / tolerability of a single high dosage,Balb/c mice,did not observe any lethal effects; also recorded: well tolerated
same,apoptotic cells in heart tissues (TUNEL) compared to the control group,heart tissues,no obvious difference in apoptotic cells
same,pIC50,CYP2C19,4.82
